Measurements reported in ChEMBL document CHEMBL3804761, “Synthesis of a stable and orally bioavailable englerin analogue” (Bioorg Med Chem Lett, 2016).

What was measured:
Format in all cases: functional
[1] = Growth inhibition of human SW620 cells assessed as cell growth at 10 uM incubated for 48 hrs by sulforhodamine B assay relative to control; conditions: SW-620, 48 h, read-out: Activity
Summary of the method: (§1)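 Run in the standard NCI 60-cell-line screen. Cells were exposed to drug for two days, and the read-out was sulforhodamine B staining. Compound was tested at a single final concentration of 10 µM in every line, and results are reported as growth percent.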

[2] = Growth inhibition of human SNB75 cells assessed as cell growth at 10 uM incubated for 48 hrs by sulforhodamine B assay relative to control; conditions: SNB-75, 48 h, read-out: Activity; summary of the method: as §1
[3] = Growth inhibition of human UACC257 cells assessed as cell growth at 10 uM incubated for 48 hrs by sulforhodamine B assay relative to control; conditions: UACC-257, 48 h, read-out: Activity
Summary of the method: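 NCI 60-cell line standard protocol, one-dose screen: single final concentration 10 µM, 2-day drug exposure, sulforhodamine B (SRB) endpoint; read-out is growth percent relative to untreated control.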

[4] = Growth inhibition of human OVCAR4 cells assessed as cell growth at 10 uM incubated for 48 hrs by sulforhodamine B assay relative to control; conditions: OVCAR-4, 48 h, read-out: Activity; summary of the method: as §1
A498 = test: Growth inhibition of human A498 cells assessed as cell growth at 10 uM incubated for 48 hrs by sulforhodamine B assay relative to control; conditions: A498, 48 h, read-out: Activity
ACHN = test: Growth inhibition of human ACHN cells assessed as cell growth at 10 uM incubated for 48 hrs by sulforhodamine B assay relative to control; conditions: read-out: Activity; summary of the method: as §1
CCRF-CEM [5] = test: Growth inhibition of human CCRF-CEM cells incubated for 48 hrs by sulforhodamine B assay
Summary of the method: (§2)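 NCI 60-cell-line panel, standard protocol. Cells exposed to compound for two days, growth read by sulforhodamine B staining. Tested at five 10-fold dilutions, top concentration 100 µM, to give dose-response curves.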

[6] = Growth inhibition of human RPMI8226 cells incubated for 48 hrs by sulforhodamine B assay; conditions: RPMI-8226, 48 h; summary of the method: as §2
SR = test: Growth inhibition of human SR cells incubated for 48 hrs by sulforhodamine B assay
Summary of the method: (§3)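 Tested in the standard NCI 60-cell-line protocol with two-day drug exposure and a sulforhodamine B endpoint. Compounds were first screened at a single final concentration of 10 µM, reported as growth percent. They were then run as five 10-fold dilutions starting from a high concentration of 100 µM to give dose-response curves.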

NCI-H322M [7] = test: Growth inhibition of human NCI-H322M cells incubated for 48 hrs by sulforhodamine B assay; summary of the method: as §2
NCI-H460 = test: Growth inhibition of human NCI-H460 cells incubated for 48 hrs by sulforhodamine B assay; conditions: NCI-H460, 48 h; summary of the method: as §2
KM12 = test: Growth inhibition of human KM12 cells incubated for 48 hrs by sulforhodamine B assay; conditions: KM12, 48 h; summary of the method: as §2
[8] = Growth inhibition of human SF268 cells incubated for 48 hrs by sulforhodamine B assay; conditions: SF-268, 48 h; summary of the method: as §2
Malme-3M = test: Growth inhibition of human MALME-3M cells incubated for 48 hrs by sulforhodamine B assay; summary of the method: as §2
SK-MEL-5 = test: Growth inhibition of human SK-MEL-5 cells incubated for 48 hrs by sulforhodamine B assay; conditions: SK-MEL-5, 48 h; summary of the method: as §2
[9] = Growth inhibition of human UACC62 cells incubated for 48 hrs by sulforhodamine B assay; conditions: UACC-62, 48 h; summary of the method: as §3
[10] = Growth inhibition of human OVCAR4 cells incubated for 48 hrs by sulforhodamine B assay; conditions: OVCAR-4, 48 h; summary of the method: as §2
[11] = Growth inhibition of human Caki1 cells incubated for 48 hrs by sulforhodamine B assay; conditions: CAKI-1, 48 h; summary of the method: as §2
[12] = Growth inhibition of human RXF393 cells incubated for 48 hrs by sulforhodamine B assay; conditions: RXF 393, 48 h
Summary of the method: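 Run in the NCI 60-cell-line protocol, with 2-day drug exposure and sulforhodamine B read-out. Dose-response testing used five 10-fold dilutions starting from a high concentration of 100 µM.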

[13] = Growth inhibition of human TK10 cells incubated for 48 hrs by sulforhodamine B assay; conditions: TK-10, 48 h; summary of the method: as §3
[14] = Growth inhibition of human BT549 cells incubated for 48 hrs by sulforhodamine B assay; conditions: BT-549, 48 h; summary of the method: as §2
K562 = test: Growth inhibition of human K562 cells incubated for 48 hrs by sulforhodamine B assay; conditions: K562, 48 h; summary of the method: as §2
[15] = Growth inhibition of human HL-60(TB) cells assessed as cell growth at 10 uM incubated for 48 hrs by sulforhodamine B assay relative to control; conditions: HL-60, 48 h, read-out: Activity
Summary of the method: (§4)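 Single-dose screen in the NCI 60-cell-line panel at one final concentration of 10 µM. Two-day drug exposure with a sulforhodamine B endpoint. Values are growth percent for each cell line.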

[16] = Growth inhibition of human MOLT4 cells assessed as cell growth at 10 uM incubated for 48 hrs by sulforhodamine B assay relative to control; conditions: MOLT-4, 48 h, read-out: Activity; summary of the method: as §1
[17] = Growth inhibition of human HOP62 cells assessed as cell growth at 10 uM incubated for 48 hrs by sulforhodamine B assay relative to control; conditions: HOP-62, 48 h, read-out: Activity; summary of the method: as §1
NCI-H23 = test: Growth inhibition of human NCI-H23 cells assessed as cell growth at 10 uM incubated for 48 hrs by sulforhodamine B assay relative to control; conditions: NCI-H23, 48 h, read-out: Activity; summary of the method: as §1
NCI-H322M [18] = test: Growth inhibition of human NCI-H322M cells assessed as cell growth at 10 uM incubated for 48 hrs by sulforhodamine B assay relative to control; conditions: read-out: Activity; summary of the method: as §1
CCRF-CEM [19] = test: Growth inhibition of human CCRF-CEM cells assessed as cell growth at 10 uM incubated for 48 hrs by sulforhodamine B assay relative to control; conditions: read-out: Activity; summary of the method: as §4
[20] = read-out: pLC50 (the source's name) (converted)

CC(C)[C@@]12C[C@@H](NC(=O)CO)[C@@](C)(O1)[C@@H]1CC[C@@H](C)[C@H]1[C@@H]2OC(=O)c1ccc2ccccc2c1
growth at 10 µM [1]: 96.2% | growth at 10 µM [2]: 72.7% | growth at 10 µM [3]: 101% | growth at 10 µM [4]: 82.2% | growth at 10 µM (A498): -15.2% | growth at 10 µM (ACHN): 8.4% | GI50 (CCRF-CEM [5]): 15.8 µM | CC50 (CCRF-CEM [5]; [20]): 75.9 µM | TGI (CCRF-CEM [5]; read-out: pTGI (converted)): 34.7 µM | GI50 [6]: 14.5 µM | CC50 [6, 20]: 85.1 µM | TGI ([6]; read-out: pTGI (converted)): 35.5 µM | GI50 (SR): 17.8 µM | LC50 (SR): 81.3 µM | TGI (SR; read-out: pTGI (converted)): 38 µM | GI50 (NCI-H322M [7]): 13.5 µM | LC50 (NCI-H322M [7]): 52.5 µM | TGI (NCI-H322M [7]; read-out: pTGI (converted)): 26.9 µM | GI50 (NCI-H460): 20.4 µM | CC50 (NCI-H460; [20]): 79.4 µM | TGI (NCI-H460; read-out: pTGI (converted)): 40.7 µM | GI50 (KM12): 17.4 µM | LC50 (KM12): 61.7 µM | TGI (KM12; read-out: pTGI (converted)): 32.4 µM | GI50 [8]: 13.5 µM | LC50 (lethal concentration, 50% net cell kill) [8]: 57.5 µM | TGI ([8]; read-out: pTGI (converted)): 28.2 µM | GI50 (Malme-3M): 16.2 µM | LC50 (Malme-3M): 69.2 µM | TGI (Malme-3M; read-out: pTGI (converted)): 33.1 µM | GI50 (SK-MEL-5): 16.6 µM | LC50 (SK-MEL-5): 56.2 µM | TGI (SK-MEL-5; read-out: pTGI (converted)): 30.9 µM | GI50 [9]: 13.5 µM | LC50 (lethal concentration, 50% net cell kill) [9]: 55 µM | TGI ([9]; read-out: pTGI (converted)): 26.9 µM | GI50 [10]: 16.2 µM | LC50 (concentration killing 50% of cells) [10]: 61.7 µM | TGI ([10]; read-out: pTGI (converted)): 31.6 µM | GI50 [11]: 10 µM | LC50 [11]: 50.1 µM | TGI ([11]; read-out: pTGI (converted)): 22.4 µM | GI50 [12]: 6.17 µM | CC50 [12, 20]: 49 µM | TGI ([12]; read-out: pTGI (converted)): 20.4 µM | GI50 [13]: 19.1 µM | CC50 [13, 20]: 60.3 µM | TGI ([13]; read-out: pTGI (converted)): 33.9 µM | GI50 [14]: 14.8 µM | CC50 [14, 20]: 57.5 µM | TGI ([14]; read-out: pTGI (converted)): 28.8 µM | GI50 (K562): 19.5 µM | CC50 (K562; [20]): 95.5 µM | TGI (K562; read-out: pTGI (converted)): 42.7 µM | growth at 10 µM [15]: 99.3% | growth at 10 µM [16]: 74.9% | growth at 10 µM [17]: 89.3% | growth at 10 µM (NCI-H23): 80.2% | growth at 10 µM (NCI-H322M [18]): 89.5%

CC(C)[C@@]12C[C@@H](NC(=O)CF)[C@@](C)(O1)[C@@H]1CC[C@@H](C)[C@H]1[C@@H]2OC(=O)/C=C/c1ccccc1
growth at 10 µM [1]: 101% | growth at 10 µM [2]: 87.9% | growth at 10 µM [3]: 105% | growth at 10 µM [4]: 105% | growth at 10 µM (A498): 83% | growth at 10 µM (ACHN): 105% | growth at 10 µM (CCRF-CEM [19]): 88.6% | growth at 10 µM [15]: 105% | growth at 10 µM [16]: 96.5% | growth at 10 µM [17]: 90.8% | growth at 10 µM (NCI-H23): 102% | growth at 10 µM (NCI-H322M [18]): 97.4%
